ChEMBL document CHEMBL1126298, “New triazine derivatives as potent modulators of multidrug resistance” (1992)

Columns and labels:
DC3F/AD [1] = assay: Increase in adriamycin uptake in modulator-treated cells relative to untreated cells at a concentration of 10 uM; type: functional, Cricetulus griseus
Procedure, shortened: (§1)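 DC-3F/AD or KB-A1 cells (5 × 10⁶/mL) were incubated at 37 °C for 5 h with 50 μM adriamycin plus modulator (2.5–10 μM range). ADR fluorescence of 10 000 cells was read by flow cytometry at 4 °C with 488 nm argon-laser excitation. The value is the increase in mean fluorescence of treated cells over untreated cells.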

DC3F/AD [2] = assay: (§2) Increase in adriamycin uptake in modulator-treated cells relative to untreated cells at a concentration of 5 uM; type: functional, Cricetulus griseus; procedure, shortened: as §1
Cricetinae gen. sp. [3] = assay: (§3) Percent of cell viability remaining after incubating the cells with the modulator alone at a concentration of 10 uM; type: functional, Cricetulus griseus
Procedure, shortened: (§4)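 Cells were grown with modulator alone for 4 days under the same conditions as the chemosensitivity assay, and read by MTT. Viability = (absorbance with modulator/absorbance of control cells) × 100. "tox" marks viability below 25%.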

DC3F/AD [4] = assay: Percent of cell viability remaining after incubating the cells with the modulator alone a concentration of 5 uM; type: functional, Cricetulus griseus; procedure, shortened: as §4
KB [5] = assay: Percent of cell viability remaining after incubating the cells with the modulator alone; type: functional, Homo sapiens; set-up: concentration or dose not given beside the values; procedure, shortened: as §4
KB [6] = assay: Increase in adriamycin uptake in modulator-treated cells relative to untreated KB-A1 cells at a concentration of 5 uM; type: functional, Homo sapiens; procedure, shortened: as §1
KB [7] = assay: Compound was evaluated for the in vitro activity in KB-A1 cell line. Activity expressed as fold reversion (Ratio of IC50(adriamycin alone) / IC50(adriamycin + modulator) at a concentration of 5 uM; type: functional, Homo sapiens
Procedure, shortened: (§5)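 Human epidermoid KB-A1 cells (Pgp-overexpressing) were grown in RPMI 1640 with 10% FCS and 10 mM HEPES (pH 7.4). They were exposed for 4 days to adriamycin (nine graded concentrations, in triplicate) with or without 5 μM modulator. IC50 was read by the MTT assay. Fold reversion = IC50(ADR alone)/IC50(ADR + modulator).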

DC3F/AD [8] = assay: In vitro activity in DC-3F/AD cell line(Ratio of IC50(actinomycin D alone) / IC50(actinomycin D + modulator) at a concentration of 5 uM
DC3F/AD [9] = assay: In vitro activity in DC-3F/AD cell line Ratio of IC50(actinomycin D alone) / IC50(actinomycin D + modulator) at a concentration of 10 uM
DC3F/AD [10] = assay: as §3; type: functional, Cricetulus griseus; procedure, shortened: as §4
KB [11] = assay: In vitro activity in KB-A1 cell line activity expressed as fold reversion (Ratio of IC50(adriamycin alone) / IC50(adriamycin + modulator) at a concentration of 5 uM; type: functional, Homo sapiens; procedure, shortened: as §5
P388 [12] = assay: Antitumor activity of vincristine against P388 leukemia cell line in mice at a dose of 100 mg/kg.; type: functional, Mus musculus
P388 [13] = assay: Antitumor activity of vincristine against P388 leukemia cell line in mice at a dose of 50 mg/kg.; type: functional, Mus musculus
DC3F/AD [14] = assay: Percent of cell viability remaining after incubating with a 10 uM concentration; type: functional, Cricetulus griseus; procedure, shortened: as §4
Cricetinae gen. sp. [15] = assay: Compound was evaluated for in vitro activity in DC-3F/AD cell line(Ratio of IC50(actinomycin D alone) / IC50(actinomycin D + modulator) at a concentration of 5 uM
DC3F/AD [16] = assay: Percent of cell viability remaining after incubating the cells with the modulator alone at a concentration of 5 uM; type: functional, Cricetulus griseus; procedure, shortened: as §4
DC3F/AD [17] = assay: Compound was evaluated for in vitro activity in DC-3F/AD cell line (Ratio of IC50(actinomycin D alone) / IC50(actinomycin D + modulator) at a concentration of 5 uM
P388 [18] = assay: Antitumor activity of vincristine against P388 leukemia cell line in mice at a dose of 100 mg/kg; type: functional, Mus musculus
P388 [19] = assay: Antitumor activity of vincristine against P388 leukemia cell line in mice at a dose of 50 mg/kg; type: functional, Mus musculus
KB [20] = assay: as §2; type: functional, Homo sapiens; procedure, shortened: as §1
P388/VCR [21] = assay: Antitumor activity of vincristine against P388/VCR leukemia in mice at a dose of 100 mg/kg.; type: functional, Mus musculus
P388/VCR [22] = assay: Antitumor activity of vincristine against P388/VCR leukemia in mice at a dose of 50 mg/kg.; type: functional, Mus musculus
P388/VCR [23] = assay: Antitumor activity of vincristine against P388/VCR leukemia in mice at a dose of 100 mg/kg; type: functional, Mus musculus
P388/VCR [24] = assay: Antitumor activity of vincristine against P388/VCR leukemia in mice at a dose of 50 mg/kg; type: functional, Mus musculus

Compound: C=CCNc1nc(NCC=C)nc(N2CCN(CC3c4ccccc4CCc4ccccc43)CC2)n1
- Increase (DC3F/AD [1]): 24.5
- Increase (DC3F/AD [2]): 17.6
- Viability (Cricetinae gen. sp. [3]): 70%
- Viability (DC3F/AD [4]): 84%
- Viability (KB [5]): 121%
- Increase (KB [6]): 29.7
- Fold reversion (KB [7]): 63
- Fold reversion (DC3F/AD [8]): 464
- Fold reversion (DC3F/AD [9]): 1832

Compound: C=CCNc1nc(NCC=C)nc(N2CCC(NCC3c4ccccc4N(C)S(=O)(=O)c4cc(Cl)ccc43)CC2)n1 (stereo not given)
- Increase (DC3F/AD [1]): 24.1
- Increase (DC3F/AD [2]): 22.8
- Of viability (DC3F/AD [10]): 77%
- Viability (DC3F/AD [4]): 91%
- Viability (KB [5]): 92%
- Increase (KB [6]): 39.8
- Fold reversion (KB [11]): 147
- T/C (P388 [12]): 173%
- T/C (P388 [13]): 177%
- Fold reversion (DC3F/AD [8]): 2804
- Fold reversion (DC3F/AD [9]): 9570

Compound: C=CCNc1nc(NCC)nc(N2CCC(NCC3c4ccccc4COc4ccccc43)CC2)n1 (stereo not given)
- Increase (DC3F/AD [1]): 21.8
- Increase (DC3F/AD [2]): 18
- Viability (DC3F/AD [4]): 76%
- Viability (KB [5]): 101%
- Increase (KB [6]): 38.8
- Fold reversion (KB [11]): 229
- T/C (P388 [12]): 180%
- T/C (P388 [13]): 196%
- Viability (DC3F/AD [14]): 86%
- Fold reversion (DC3F/AD [9]): 2630
- Fold reversion (Cricetinae gen. sp. [15]): 1327

Compound: C=CCNc1nc(NCC=C)nc(N2CCN(C(c3ccc(F)cc3)c3ccc(F)cc3)CC2)n1.CS(=O)(=O)O
- Increase (DC3F/AD [1]): 17.9
- Increase (DC3F/AD [2]): 7.3
- Viability (DC3F/AD [16]): 65%
- Viability (DC3F/AD [14]): 63%
- Fold reversion (DC3F/AD [8]): 112
- Fold reversion (DC3F/AD [9]): 235

Compound: COc1ccc(CCN(C)CCCC(C#N)(c2ccc(OC)c(OC)c2)C(C)C)cc1OC (stereo not given)
- Increase (DC3F/AD [1]): 7.5
- Increase (DC3F/AD [2]): 2.6
- Viability (DC3F/AD [4]): 43%
- Viability (KB [5]): 75%
- Increase (KB [6]): 13.4
- Fold reversion (KB [7]): 26
- Viability (DC3F/AD [14]): 39%
- Fold reversion (DC3F/AD [9]): 34
- Fold reversion (DC3F/AD [17]): 3

Compound: C=CCNc1nc(NCC=C)nc(N2CCC(NCC3c4ccccc4COc4ccccc43)CC2)n1 (stereo not given)
- Increase (DC3F/AD [1]): 25.3
- Increase (DC3F/AD [2]): 25.5
- Viability (DC3F/AD [4]): 82%
- Viability (KB [5]): 106%
- Increase (KB [6]): 53.7
- Fold reversion (KB [7]): 274
- T/C (P388 [18]): 191%
- T/C (P388 [19]): 196%
- Viability (DC3F/AD [14]): 78%
- Fold reversion (DC3F/AD [8]): 1932
- Fold reversion (DC3F/AD [9]): 5344

Compound: C=CCNc1nc(NCCC)nc(N2CCC(NCC3c4ccccc4CCc4ccccc43)CC2)n1
- Increase (DC3F/AD [1]): 24.9
- Increase (DC3F/AD [2]): 27.3
- Viability (DC3F/AD [4]): 85%
- Viability (KB [5]): 55%
- Increase (KB [20]): 51.3
- Fold reversion (KB [11]): 221
- T/C (P388 [12]): 176%
- T/C (P388 [13]): 179%
- Viability (DC3F/AD [14]): 42%
- Fold reversion (DC3F/AD [8]): 2753
- Fold reversion (DC3F/AD [9]): 4455

Compound: C=CCNc1nc(NCC=C)nc(N2CCC(NC(c3ccccc3)c3ccccc3)CC2)n1
- Increase (DC3F/AD [1]): 40
- Increase (DC3F/AD [2]): 25.9
- Viability (DC3F/AD [16]): 75%
- Viability (DC3F/AD [14]): 61%
- Fold reversion (DC3F/AD [8]): 905
- Fold reversion (DC3F/AD [9]): 1828

Compound: C=CCNc1nc(NCCC)nc(N2CCC(NCC(c3ccccc3)c3ccccc3)CC2)n1
- Increase (DC3F/AD [1]): 34.2
- Increase (DC3F/AD [2]): 26
- Viability (DC3F/AD [4]): 77%
- Viability (KB [5]): 93%
- Increase (KB [6]): 51.5
- Fold reversion (KB [11]): 236
- T/C (P388/VCR [21]): 163%
- T/C (P388/VCR [22]): 167%
- T/C (P388 [12]): 177%
- T/C (P388 [13]): 176%
- Viability (DC3F/AD [14]): 66%
- Fold reversion (DC3F/AD [8]): 965
- Fold reversion (DC3F/AD [9]): 2356

Compound: C=CCNc1nc(NCC=C)nc(N2CCC(NCC(c3ccc(F)cc3)c3ccc(F)cc3)CC2)n1
- Increase (DC3F/AD [1]): 35.6
- Increase (DC3F/AD [2]): 26.1
- Viability (DC3F/AD [4]): 78%
- Viability (KB [5]): 75%
- Increase (KB [6]): 56.5
- Fold reversion (KB [11]): 168
- T/C (P388 [19]): 168%
- T/C (P388/VCR [23]): 185%
- T/C (P388/VCR [24]): 176%
- T/C (P388 [12]): 157%
- Viability (DC3F/AD [14]): 62%
- Fold reversion (DC3F/AD [9]): 2564
- Fold reversion (DC3F/AD [17]): 918
